Test results reported in ChEMBL document CHEMBL1123641, “Antiulcer agents. 2. Gastric antisecretory, cytoprotective, and metabolic properties of substituted imidazo[1,2-a]pyridines and analogues” (J Med Chem, 1987).

Columns and labels:
Canis familiaris [1] = assay: Antisecretory activity in histamine stimulated dogs at 2 mg/kg dose administered intravenously; type: functional; settings: Canis lupus familiaris, route intravenous
Outline: (§1)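 Adult mongrel dogs with surgically prepared Heidenhain pouches, acid secretion stimulated with histamine. Compound given intravenously (0.1-5 mg/kg range). Acid output reduction is expressed relative to the nondrug-treated control value in the same animal, each dog serving as its own control. Unless noted otherwise, one dog per compound. ED50 is the iv dose reducing acid output to 50% of control.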

Canis familiaris [2] = assay: Antisecretory activity in histamine stimulated dogs following 5 mg/kg i.v. administration.; type: functional; settings: Canis lupus familiaris, route intravenous; outline: as §1
Canis familiaris [3] = assay: Antisecretory activity in histamine stimulated dogs at 8 mg/kg dose administered orally; type: functional; settings: Canis lupus familiaris, route oral
Outline: (§2)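 Heidenhain pouch mongrel dogs, histamine-stimulated acid secretion. Compound given orally at 2–8 mg/kg. Reduction in acid output is relative to the same animal's own nondrug control, since histamine response depends on pouch size. Usually a single dog per compound. Oral ED50 is the dose reducing acid output to 50% of control.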

Rattus norvegicus [4] = species: Rattus norvegicus; assay: Cytoprotective activity in rats against the ethyl alcohol stimulated ulcers measured as effective dose; type: functional
Outline: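 Rats were dosed orally at 1–30 mg/kg, 30 min before an oral challenge of absolute ethanol. Ethanol-induced gastric lesions were scored 1 h later, and an effective dose was estimated.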

Rattus norvegicus [5] = assay: Antisecretory activity in pylorus ligated rats at a 40 mg/kg dose administered intraperitoneally; type: functional; settings: ip, route intraperitoneal
Outline: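 Pylorus-ligated rats, six per compound and eight controls. Compound given intraperitoneally at 40 mg/kg at the time of ligation. Reduction in acid output measured over 4 h.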

Canis familiaris [6] = assay: Antisecretory activity in histamine stimulated dogs at 5 mg/kg dose administered intravenously; type: functional; settings: Canis lupus familiaris; route intravenous; outline: as §1
Canis familiaris [7] = assay: Antisecretory activity in histamine stimulated dogs at 5 mg/kg dose administered orally measured as 50% effective concentration; type: functional; settings: Canis lupus familiaris; dose 5 mg/kg; route oral; outline: as §2
Canis familiaris [8] = assay: Antisecretory activity in histamine stimulated dogs at 0.1 mg/kg dose administered intravenously; type: functional; settings: Canis lupus familiaris, route intravenous; outline: as §1
Canis familiaris [9] = assay: Antisecretory activity in histamine stimulated dogs at 1 mg/kg dose administered intravenously; type: functional; settings: Canis lupus familiaris, route intravenous; outline: as §1
Canis familiaris [10] = assay: Antisecretory activity in histamine stimulated dogs at 2 mg/kg dose administered orally; type: functional; settings: Canis lupus familiaris, route oral; outline: as §2
Canis familiaris [11] = assay: Antisecretory activity in histamine stimulated dogs at 4 mg/kg dose administered orally; type: functional; settings: Canis lupus familiaris, route oral; outline: as §2
Rattus norvegicus [12] = assay: Antisecretory activity in pylorus ligated rats at 40 mg/kg dose administered intraperitoneally; settings: ip

CCNc1c(C)nc2c(OCc3ccccc3)cccn12
inhibition in vivo at 2 mg/kg (Canis familiaris [1]): 32% | inhibition in vivo at 5 mg/kg (Canis familiaris [2]): 70% | inhibition in vivo at 8 mg/kg (Canis familiaris [3]): 68% | ED50 (Rattus norvegicus [4]): 3.5 mg/kg | inhibition in vivo at 40 mg/kg (Rattus norvegicus [5]): 95%

CC(=O)Nc1c(C)nc2c(CCc3ccccc3)cccn12
inhibition in vivo at 5 mg/kg (Canis familiaris [2]): 3% | inhibition in vivo at 8 mg/kg (Canis familiaris [3]): 16% | ED50 (Rattus norvegicus [4]): 12 mg/kg | inhibition in vivo at 40 mg/kg (Rattus norvegicus [5]): 40%

Cc1nc2c(COc3ccccc3)cccn2c1N
inhibition in vivo at 5 mg/kg (Canis familiaris [2]): 34% | inhibition in vivo at 8 mg/kg (Canis familiaris [3]): 39% | ED50 (Rattus norvegicus [4]): 6.6 mg/kg | inhibition in vivo at 40 mg/kg (Rattus norvegicus [5]): 27%

Cc1nc2c(OCc3ccccc3)cccn2c1CC#N
ED50 (Canis familiaris [6]): 0.09 mg/kg | ED50 at 5 mg/kg (Canis familiaris [7]): 4.4 mg/kg | inhibition in vivo at 0.1 mg/kg (Canis familiaris [8]): 49% | inhibition in vivo at 1 mg/kg (Canis familiaris [9]): 83% | inhibition in vivo at 2 mg/kg (Canis familiaris [1]): 95% | inhibition in vivo at 2 mg/kg (Canis familiaris [10]): 20% | inhibition in vivo at 4 mg/kg (Canis familiaris [11]): 42% | inhibition in vivo at 5 mg/kg (Canis familiaris [2]): 99% | inhibition in vivo at 8 mg/kg (Canis familiaris [3]): 77% | ED50 (Rattus norvegicus [4]): 3 mg/kg | inhibition in vivo at 40 mg/kg (Rattus norvegicus [5]): 98%

Nc1cnc2c(OCc3ccccc3)cccn12
inhibition in vivo at 1 mg/kg (Canis familiaris [9]): 49% | inhibition in vivo at 2 mg/kg (Canis familiaris [1]): 81% | inhibition in vivo at 8 mg/kg (Canis familiaris [3]): 43% | ED50 (Rattus norvegicus [4]): 9.1 mg/kg | inhibition in vivo at 40 mg/kg (Rattus norvegicus [5]): 32%

Cc1ccn2c(N)c(C)nc2c1OCc1ccccc1
inhibition in vivo at 4 mg/kg (Canis familiaris [11]): 36% | inhibition in vivo at 8 mg/kg (Canis familiaris [3]): 64% | ED50 (Rattus norvegicus [4]): 13.5 mg/kg | inhibition in vivo at 40 mg/kg (Rattus norvegicus [5]): 60%

Cc1nc2c(CCc3ccccc3)cccn2c1N
inhibition in vivo at 1 mg/kg (Canis familiaris [9]): 46% | inhibition in vivo at 2 mg/kg (Canis familiaris [1]): 71% | inhibition in vivo at 2 mg/kg (Canis familiaris [10]): 19% | inhibition in vivo at 4 mg/kg (Canis familiaris [11]): 41% | inhibition in vivo at 8 mg/kg (Canis familiaris [3]): 52% | ED50 (Rattus norvegicus [4]): 9 mg/kg | inhibition in vivo at 40 mg/kg (Rattus norvegicus [5]): 47%

Cc1nc2c(OCc3ccccc3F)cccn2c1N
inhibition in vivo at 2 mg/kg (Canis familiaris [1]): 93% | inhibition in vivo at 2 mg/kg (Canis familiaris [10]): 20% | inhibition in vivo at 4 mg/kg (Canis familiaris [11]): 46% | inhibition in vivo at 8 mg/kg (Canis familiaris [3]): 93% | ED50 (Rattus norvegicus [4]): 6.6 mg/kg | inhibition in vivo at 40 mg/kg (Rattus norvegicus [5]): 93%

Cc1nc2c(OCc3ccccc3)cccn2c1NCc1ccccc1
inhibition in vivo at 5 mg/kg (Canis familiaris [2]): 0% | ED50 (Rattus norvegicus [4]): 2.5 mg/kg | inhibition in vivo at 40 mg/kg (Rattus norvegicus [5]): 48%

Cc1cc(OCc2ccccc2)c2nc(C)c(C)n2c1
inhibition in vivo at 2 mg/kg (Canis familiaris [1]): 45% | inhibition in vivo at 4 mg/kg (Canis familiaris [11]): 0% | inhibition in vivo at 8 mg/kg (Canis familiaris [3]): 71% | ED50 (Rattus norvegicus [4]): 8.2 mg/kg | inhibition in vivo at 40 mg/kg (Rattus norvegicus [5]): 86%

Cc1nc2c(OCc3ccccc3)cccn2c1CN
inhibition in vivo at 5 mg/kg (Canis familiaris [2]): 49% | inhibition in vivo at 8 mg/kg (Canis familiaris [3]): 9% | inhibition in vivo at 40 mg/kg (Rattus norvegicus [5]): 46%

COc1c(C)nc2c(CCc3ccccc3)cccn12
inhibition in vivo at 2 mg/kg (Canis familiaris [1]): 0% | ED50 (Rattus norvegicus [4]): 20 mg/kg | inhibition in vivo at 40 mg/kg (Rattus norvegicus [12]): 45%

COc1c(C)nc2c(OCc3ccccc3)cccn12
inhibition in vivo at 5 mg/kg (Canis familiaris [2]): 37% | ED50 (Rattus norvegicus [4]): 3.6 mg/kg | inhibition in vivo at 40 mg/kg (Rattus norvegicus [5]): 49%

CCNc1c(C)nc2c(OCc3ccccc3)nccn12
inhibition in vivo at 5 mg/kg (Canis familiaris [2]): 0% | ED50 (Rattus norvegicus [4]): 6 mg/kg | inhibition in vivo at 40 mg/kg (Rattus norvegicus [5]): 48%

Cc1nc2c(OCc3ccccc3)ccc(C)n2c1CC#N.Cl
inhibition in vivo at 4 mg/kg (Canis familiaris [11]): 11% | inhibition in vivo at 5 mg/kg (Canis familiaris [2]): 0% | ED50 (Rattus norvegicus [4]): 8 mg/kg

CSc1c(C)nc2c(CCc3ccccc3)cccn12
inhibition in vivo at 5 mg/kg (Canis familiaris [2]): 0% | ED50 (Rattus norvegicus [4]): 8.5 mg/kg | inhibition in vivo at 40 mg/kg (Rattus norvegicus [5]): 28%
